Data set [1] can be described thus: folding enthalpy; higher = less favourable; fluorescence melt of hairpins on a sequencing array, two-state fit. The note with it: sodium 0.088 M. An outline of the steps: (§1)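 On a sequenced MiSeq flow cell, library hairpins with annealed Cy3 and quencher oligos were imaged for Cy3 fluorescence in 2.5 °C steps up to 60 °C, in 50 mM Na-HEPES pH 8.0, 25 mM NaCl. Normalisation used pre-quench Cy3 and control constructs. Bootstrapped two-state fits gave melting temperature and folding enthalpy, combined by inverse variance across four replicates and with fitted temperatures raised by 9.35 °C to match UV melts.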

Data set [2] in a line: melting temperature; fluorescence melt of hairpins on a sequencing array, two-state fit, raised by 9.35 °C to match UV melts. The note with it: sodium 0.088 M. An outline of the steps: as §1

Take GATCTATATCTAGATC ((((((....)))))): in data set [1], the folding enthalpy was -27.6 kcal/mol. The Tm in data set [2] is 36.2 °C.

GAGTCCGAAAGGACGCTC ((((((....)))..))): the folding enthalpy in data set [1] was -13.6 kcal/mol. Also, the Tm in data set [2] worked out at 64.2 °C.

In the case of GCACTGCGAAAGCCGAGC ((.(.((....)).).)), in data set [1], the folding enthalpy is -20.2 kcal/mol. Besides, the Tm in data set [2] turned out to be 38.8 °C.

For the sequence GCGTAGCCGAAAGGCCGC (((..(((....)))))), the folding enthalpy in data set [1] is -16.8 kcal/mol. Further, in data set [2], the Tm turned out to be 58 °C.

For GATCCGAGTGCGGATC ((((((....)))))), the folding enthalpy in data set [1] was -40.6 kcal/mol. Also, in data set [2], the Tm was found to be 59.1 °C.

On to GATCAGGAACCTGATC ((((((....)))))), for which, in data set [1], the folding enthalpy is -35 kcal/mol. For the same sequence, the Tm in data set [2] amounted to 54.5 °C.

For GATCATCTAGATGATC ((((((....)))))), in data set [1], the folding enthalpy is -43.8 kcal/mol. Further, the Tm in data set [2] came out at 52.7 °C.

Regarding GGTGCTCCGAAAGGAACC (((..(((....)))))), the folding enthalpy in data set [1] was -11.3 kcal/mol. Also, the Tm in data set [2] turned out to be 32.5 °C.

As to GCGGAGGGAAACTTCCGC (((((.(....).))))), the folding enthalpy in data set [1] was -35.4 kcal/mol. For the same sequence, the Tm in data set [2] was determined as 57.9 °C.

In the case of GATCGGACCGCCGATC ((((((....)))))), the folding enthalpy in data set [1] is -39.9 kcal/mol. In data set [2], the Tm turned out to be 54.6 °C.

For GCTCCGCGAAAGCGTTGC ((..(((....)))..)), the folding enthalpy in data set [1] is -14.2 kcal/mol. For the same sequence, the Tm in data set [2] stood at 40.4 °C.

For GTCGGGGGAAACCCTGGC (.(.(((....))).).), the folding enthalpy in data set [1] is -21.8 kcal/mol. Also, the Tm in data set [2] came to 43.9 °C.

In the case of GCCTCAGGAAACTGAAGC ((.((((....)))).)), the folding enthalpy in data set [1] is -24.9 kcal/mol. In data set [2], the Tm was 36.3 °C.

For the sequence GGTACTGGAAACAGTATC (.(((((....))))).), in data set [1], the folding enthalpy is -21.3 kcal/mol. In addition, the Tm in data set [2] was found to be 44.4 °C.

Consider GCAGTGCGAAAGCCCGGC ((.(.((....)).).)), for which, in data set [1], the folding enthalpy is -18.4 kcal/mol. Besides, in data set [2], the Tm was determined as 45 °C.

In the case of GCGAGCGAAAGCTTACGC ((((((....)))..))), in data set [1], the folding enthalpy is -20.6 kcal/mol. Further, the Tm in data set [2] was 50.7 °C.

In the case of GCTTCCGAAAGGAACAGC ((((((....)))..))), the folding enthalpy in data set [1] was -15.1 kcal/mol. Further, in data set [2], the Tm turned out to be 38.3 °C.

Regarding GATCATCGTGATGATC ((((((....)))))), in data set [1], the folding enthalpy is -38.4 kcal/mol. Also, the Tm in data set [2] stood at 57.8 °C.

As to GTTCCTCGAAAGAGTAAC (((.(((....))).))), the folding enthalpy in data set [1] is -27.6 kcal/mol. The Tm in data set [2] is 34.1 °C.

With GTATGTCGAAAGACGTAC (((.(((....))).))), in data set [1], the folding enthalpy was -24.8 kcal/mol. The Tm in data set [2] came to 52.8 °C.

As for GATCCGTACGCGGATC ((((((....)))))), the folding enthalpy in data set [1] is -39.5 kcal/mol. In addition, the Tm in data set [2] came to 63.5 °C.

For GGCTCCGGAAACGGGGCC (((.(((....))).))), in data set [1], the folding enthalpy is -50.7 kcal/mol. For the same sequence, the Tm in data set [2] is 67.5 °C.

On to CGTGCGGAAACGCATACG ((((((....)))..))), for which the folding enthalpy in data set [1] was -15.4 kcal/mol. In addition, the Tm in data set [2] turned out to be 44.9 °C.

Consider GTTTGGGCGAAAGCCAAC (((..(((....)))))), for which, in data set [1], the folding enthalpy is -10.8 kcal/mol. In addition, the Tm in data set [2] came out at 36.1 °C.

In the case of GCTCTTGGAAACGAGAGC (((((.(....).))))), in data set [1], the folding enthalpy was -30.2 kcal/mol. For the same sequence, the Tm in data set [2] is 51.2 °C.

On to GAGAACGGAAACGTTTTC ((.((((....)))).)), for which, in data set [1], the folding enthalpy was -25.3 kcal/mol. Besides, the Tm in data set [2] was 41.3 °C.

On to GGGGAACGAAAGTTACCC (((.(((....))).))), for which the folding enthalpy in data set [1] was -47.9 kcal/mol. Besides, the Tm in data set [2] was determined as 60.6 °C.

With GAGCCCGAAAGGGGCCTC ((((((....)))..))), the folding enthalpy in data set [1] was -13.5 kcal/mol. Besides, the Tm in data set [2] amounted to 49.9 °C.

For CGCAACGGAAACGTGGCG (((.(((....))).))), the folding enthalpy in data set [1] is -46.5 kcal/mol. Besides, the Tm in data set [2] amounted to 57.7 °C.

With GCAATTACGAAAGTATGC (((..(((....)))))), the folding enthalpy in data set [1] was -20.3 kcal/mol. The Tm in data set [2] was 31.1 °C.

Turning to GGGGGCGGAAACGCCCTC (.(((((....))))).), in data set [1], the folding enthalpy is -11.6 kcal/mol. Also, the Tm in data set [2] is 63.4 °C.

On to GCCGGGCGAAAGCCTTGC ((..(((....)))..)), for which, in data set [1], the folding enthalpy is -12.4 kcal/mol. Further, the Tm in data set [2] is 40.2 °C.

Take GTCTTGGCGAAAGCCGAC (((..(((....)))))): the folding enthalpy in data set [1] is -9.96 kcal/mol. Moreover, the Tm in data set [2] amounted to 37.5 °C.

In the case of GTTCGCGAAAGCGATAAC ((((((....)))..))), the folding enthalpy in data set [1] is -8.04 kcal/mol. For the same sequence, the Tm in data set [2] was determined as 32.7 °C.

GACCTGGGAAACCAGGCC (.(((((....))))).): in data set [1], the folding enthalpy was -12.7 kcal/mol. In addition, the Tm in data set [2] came to 46.4 °C.

Take GGTGTTGGAAACAGCATC (.((.((....)).)).): the folding enthalpy in data set [1] was -17.7 kcal/mol. Also, the Tm in data set [2] was determined as 46.5 °C.

GGATGGCGAAAGCCTTCC (((.(((....))).))): the folding enthalpy in data set [1] was -24.3 kcal/mol. Moreover, in data set [2], the Tm stood at 56.6 °C.

These data come from the array DNA melting data of Ke et al. (doi:10.1101/2024.01.08.574731).
